NALP1 yeast inh – NALP1 inflammasome inhibitors in reconstituted yeast, colorimetric, S. cerevisiae, triplicate retest; inhibition, % at 10 µM; hit rate 0.61% among 280,000; S. cerevisiae NALP1/ASC/caspase-1 growth, X-gal OD620, 72 h; in the data active = inhibition mostly above about 24%, no sharp cut-off; inactive = mostly below about 32%
T cruzi inh – inhibitors of intracellular T. cruzi growth, primary screen, luminescence, NIH3T3 host cells. hit rate 1.4% among 300,000. inhibition, % (test concentration not listed). T. cruzi beta-gal in NIH3T3, 90 h;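 active = mean inhibition across valid replicates above about 55%, limit read from the data; inconclusive = mean below that limit but half or more replicates reach it; inactive = mean below it, under half of replicates reach it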;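 also: signal also drops with host cell toxicity which is not excluded here; 0% = plate median of DMSO wells and 100% = zero luminescence signal; higher percent means less beta-gal luminescence so fewer parasites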
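compound dosing = single 50 nL compound addition per well in DMSO | material = NIH/3T3 host cells with β-galactosidase reporter T. cruzi | input = 5,000 host fibroblasts per well | timing = ≥90 h infection period, 3 h prior cell attachment | read-out basis = percent inhibition of parasite-derived β-gal signal | detection = GalScreen β-gal luminescence, detergent lysis, 60 min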
NALP3 yeast inh – NALP3 inflammasome inhibitors in reconstituted yeast, primary screen, luminescence, uHTS; Yeast reconstituted NLRP3/ASC/caspase-1, beta-gal luminescence, 24 h; inhibition, % at 10 µM; hit rate 0.39% among 330,000;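 active = inhibition of 50% or more; inactive = inhibition below 50%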;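 also: plate controls were induced DMSO wells for no effect and uninduced yeast grown without galactose for full effect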
Calb FLC – C. albicans growth inhibition with fluconazole, primary screen, CaCi-2 strain, Alamar Blue fluorescence. C. albicans CaCi-2 + fluconazole, 48 h. growth inhibition, % (no concentration beside the values). hit rate 0.57% among 300,000. AID 1979, 2009;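 active = growth inhibition above about 58% in most replicates, limit read from the data, passing the limit was not always enough; inconclusive = exactly half the replicates above a set limit; inactive = most replicates below a set limit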;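 also: all wells also contain fluconazole at 8 µg/ml as a sub-toxic cotreatment; 0% = median of DMSO wells and 100% = median of geldanamycin control wells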
Lmaj promast – Leishmania major promastigote growth inhibition, primary screen. Leishmania major promastigotes, resazurin fluorescence viability. hit rate 9% among 200,000. inhibition, % at 10 µM; in the data active = inhibition above about 50%;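 also: promastigotes grown with compound for 44 hours at 28 °C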
PolyA inh – polyadenylation inhibitors in yeast reporter cells, primary screen, luminescence, S. cerevisiae; S. cerevisiae SKY197-pL101 polyadenylation reporter, beta-gal luminescence; efflux-impaired pdr1/pdr3 knockout yeast; score 100 = 6 SD above DMSO; activity score, % at 12 µM; hit rate 0.02% among 300,000;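 active = lowest replicate activity score at least 50, where 100 means six control SD above control mean; inconclusive = lowest score under 50 but half or more replicates reach 50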;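 also: yeast exposed to compound for 9 h at 30 °C; higher score means more reporter readthrough which indicates perturbed polyadenylation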
The depositor's hits bear a star; ? = inconclusive; · = not tested or not shown. This is one part of a sample in which hits are shown more often than they occur.

SMILES	NALP1 yeast inh	T cruzi inh	NALP3 yeast inh	Calb FLC	Lmaj promast	PolyA inh
O=S(=O)(Cc1ccccc1)N1CCN(C/C=C/c2ccccc2)CC1	2	15	39	-1	71*	-27
O=S(=O)(c1cccc(Cl)c1)N1CCN(S(=O)(=O)c2ccc3c(c2)OCCO3)CC1	·	·	16	·	·	·
Cc1cc(N/N=C/c2ccc(N(C)C)cc2)nc(NCc2ccccc2)n1	6	·	28	15	·	-3
Cc1ccn2cc(-c3cccc(NC(=O)c4ccccc4)c3)nc2c1	0	22	15	6	72*	-8
Clc1cccc(Nc2ncnc3ccc(Br)cc23)c1	24	18	23	17	40	-42
CC(=O)/C=C(\C)Nc1ccccc1O	43*	-14	21	-14	·	-14
CN1CCN(CCCNC(=O)c2cc3c(=O)n(C)c4ccccc4c3s2)CC1	-8	-15	15	2	98*	14
COc1ccccc1/C=N/NC(=O)c1nnn(-c2nonc2N)c1-c1cccs1	37*	5	14	-4	·	-16
COc1ccc(-c2cc(C(F)(F)F)nc(N3CCCCC3)n2)cc1OC	10	-2	7	5	14	-1
Cc1ccc2nsnc2c1S(=O)(=O)N1CCOCC1	34*	-16	5	7	0	-9
CCOCCN1CCN(c2c(C)c(C)nc3cc(-c4cc(OC)cc(OC)c4)nn23)CC1	10	10	16	7	83*	7
CN(Cc1ccccc1)Cc1c[nH]c2ccccc12	16	55*	-6	-10	45	-7
Cc1ccccc1N1CCN(Cc2c[nH]c3ccccc23)CC1	13	60*	26	-18	71*	-4
COc1cc(NS(=O)(=O)c2ccc(C)cc2)c2ncccc2c1	6	78*	-7	?	99*	-25
C=CCNCCOc1ccccc1-c1ccccc1	41	-9	11	-3	18	6
COc1ccc(CNC(=O)Cn2nc([N+](=O)[O-])cc2C)cc1	-3	-26	13	-2	·	8
O=C(CSc1n[nH]c(-c2ccccc2)n1)Nc1ncccn1	8	-23	17	4	-2	-19
COc1cccc(CN(C)CC(=O)Nc2cccc(S(N)(=O)=O)c2)c1OC	45	-11	5	4	88*	-4
O=c1c2c(-c3ccccc3)csc2ncn1/N=C/c1c2ccccc2cc2ccccc12	11	30	12	13	100*	-18
Cc1ccc(OCC(=O)NC(=S)Nc2cccc(NC(=O)c3ccccc3)c2)cc1	23	-1	-4	17	2	-33
Cc1cccc(/C=C/C(=O)c2ccc([N+](=O)[O-])o2)c1	·	41	34	7	·	7
COc1ccc(NC(C)(C)c2nnnn2-c2c(C)cccc2C)cc1	4	-4	-9	12	·	-6
CCc1c(C)nc2cc(-c3cc(OC)cc(OC)c3)nn2c1N1CCN(CCN2CCOCC2)CC1	2	12	24	21	88*	1
O=C(O)CNC(=O)c1ccc(NC(=O)/C(=C/c2ccccc2)NC(=O)c2ccccc2)cc1	21	-15	7	7	·	9
COc1ccc(-c2cc(C#N)nc(Cl)n2)cc1	·	23	17	-6	·	11
SMILES	NALP1 yeast inh	T cruzi inh	NALP3 yeast inh	Calb FLC	Lmaj promast	PolyA inh
Cc1ccc2c(c1)N(Cc1ccncc1)C(=O)C(C)O2 (stereo not given)	-2	4	1	-8	-9	-1
CCC1CCCCN1c1nc(-c2cccc(OC)c2O)nc2ccccc12 (stereo not given)	0	52	1	0	18	0
CCOc1cc(/C=C2\CN(C)C/C(=C\c3ccc(O)c(OCC)c3)C2=O)ccc1O	9	62*	15	37	·	?
Cc1[nH]c(N=Nc2ccccc2)nc1N=Nc1ccccc1	-11	65*	46	-3	·	0
CCOC(=O)c1ccc(NC(=O)Cc2coc3cc4c(cc23)CCC4)cc1	30	54	24	3	92*	14
Cc1cc(NC(=O)c2cc(-c3ccccc3Cl)nc3ccccc23)no1	-10	28	10	15	·	7
CCOC(=O)c1c(NC(=S)Nc2ccccc2)sc2c1CCN(CCc1ccccc1)C2	15	·	·	·	79*	·
CN1CCN(c2ccccc2NC(=O)c2ccc(-c3ccc(Cl)c(Cl)c3)o2)CC1	0	39	30	-4	·	-16
CC(=O)C(N=Nc1ccccc1)(Sc1nnc(-c2ccccc2)n1-c1ccccc1)C(=O)Nc1ccccc1 (stereo not given)	7	45	6	-7	78*	8
S=C1CCC(c2ccc(Br)cc2)=NN1c1ccccc1	9	13	-5	0	·	-15
O=C(N/N=C1\CCCc2ccccc21)c1ccc([N+](=O)[O-])cc1	-64	-2	-6	?	69*	-6
COc1ccc(CC(=O)NCCC(C)C)cc1S(=O)(=O)N1CCOCC1	-3	7	3	1	-4	7
COc1ccc(N2CCN(CCNC(=O)Nc3ccc(C)c(Cl)c3)CC2)cc1	12	8	23	-1	·	-9
OCCNC(=S)NCCc1ccccc1	7	-6	-4	-7	-8	-2
O=C(Cc1nc2ccccc2[nH]1)c1ccc(Cl)cc1	5	-4	24	9	·	28
COc1cc(CNc2ccc(C(=O)O)cc2)cc(Br)c1OCC(=O)NC(C)(C)C	29	-11	-3	-22	-9	10
CC(C)CCOc1ccc(/C=C2\CCn3c2nc2cc(C(=O)O)ccc2c3=O)cc1	2	·	·	·	5	·
CCN(CC)CCOc1c(Br)ccc2c1sc1nc3n(c(=O)c12)CCC3	9	21	16	-4	80*	9
COc1cc(C(=O)OCC(=O)c2cc(C)n(C)c2C)cc(OC)c1OC	10	-11	2	7	19	20
COCCn1c(SCC(=O)NC2CCCC(C)C2C)nc2ccccc2c1=O (stereo not given)	·	·	20	·	·	·
COc1ccc(NC(=O)CSc2nnc(C)n2C2CC2)cc1S(=O)(=O)N1CCOCC1	·	·	8	·	·	·
C#CC[N+](C)(C)CCCCCCCC	·	-12	4	-35	-2	3
COc1ccc(C(=S)N2CCN(C)CC2)cc1Br	14	-6	5	-13	92*	16

Source: PubChem BioAssay
